# Measurements: ChEMBL document CHEMBL1154120, “Synthesis and properties of nucleoside derivatives acylated by chemically stable 2-(trimethylsilyl)benzoyl group” (Bioorg Med Chem, 2009)
# Tests used:
# Assay type in all cases: physicochemical
# [1] = Chemical stability in 2 M NaOH/EtOH solution at room temperature assessed as time taken for complete hydrolysis
# In short: (§1)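 Nucleoside derivatives carrying 2-substituted benzoyl masking groups were kept in the basic solution. The time until hydrolysis was complete was recorded. Substrates showing no change over a 24 h observation window were scored as stable at 24 h.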
# [2] = Chemical stability in NH3-EtOH (9:1, v/v) at 55 deg C assessed as time taken for complete hydrolysis; in short: as §1
# [3] = Chemical stability in 1.5 M NaOMe/MeOH solution at room temperature assessed as time taken for complete hydrolysis; in short: as §1
# [4] = Chemical stability in NH3-EtOH (9:1, v/v) at room temperature assessed as time taken for complete hydrolysis; in short: as §1
# [5] = Chemical stability in 0.5 M NaOH/EtOH solution at room temperature assessed as time taken for complete hydrolysis; in short: as §1
SMILES,Stability [1] [h],Stability [2] [h],Stability [3] [h],Stability [4] [h],Stability [5] [h]
C[Si](C)(C)c1ccccc1C(=O)Nc1ccn([C@H]2C[C@H](O)[C@@H](CO)O2)c(=O)n1,> 24,> 24,> 24,–,–
Cc1ccccc1C(=O)OC[C@H]1O[C@@H](n2cc(C)c(=O)[nH]c2=O)C[C@@H]1O,0.25,10,–,24,1
Cc1cn([C@H]2C[C@H](O)[C@@H](COC(=O)c3ccccc3C(C)(C)C)O2)c(=O)[nH]c1=O,4,> 24,–,> 24,24
C[Si](C)(C)c1ccccc1C(=O)O[C@@H]1[C@H](O)[C@@H](CO)O[C@H]1n1ccc(=O)[nH]c1=O,–,8,–,48,–
Cc1cn([C@H]2C[C@H](O)[C@@H](COC(=O)c3ccccc3[Si](C)(C)C)O2)c(=O)[nH]c1=O,4,> 24,–,> 24,24
Cc1cn([C@H]2C[C@H](O)[C@@H](COC(=O)C=C[Si](C)(C)C)O2)c(=O)[nH]c1=O,–,4,–,12,–
